# Experimental data taken from ChEMBL document CHEMBL1811823, “Quinazolinone linked pyrrolo[2,1-c][1,4]benzodiazepine (PBD) conjugates: Design, synthesis and biological evaluation as potential anticancer agents” (2010).
# Calls of active or inactive are those of the source. The calls are words filed in the database; no cut-off is given here.
# Columns and labels:
# MCF7 = test: Growth inhibition of human MCF7 cells after 48 hrs by SRB assay; type: functional; settings: MCF7, 48 h
# In short: (§1)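 Cells grown in RPMI 1640 with 10% FBS and 2 mM L-glutamine, plated at densities set by doubling time, pre-incubated 24 h at 37 °C/5% CO2. Drug tested at 0.1, 1, 10 and 100 µM in triplicate wells for 48 h continuous exposure. Cells fixed with cold TCA (final 10%) 60 min at 4 °C, stained with 0.4% SRB, dye eluted in 10 mM Tris. Absorbance read at 540 nm (690 nm reference); percent growth calculated relative to control wells.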
# COLO 205 = test: Growth inhibition of human COLO205 cells after 48 hrs by SRB assay; type: functional; settings: COLO 205, 48 h; in short: as §1
# KB = test: Growth inhibition of human KB cells after 48 hrs by SRB assay; type: functional; in short: as §1
# HOP-62 = test: Growth inhibition of human HOP62 cells after 48 hrs by SRB assay; type: functional; settings: HOP-62, 48 h; in short: as §1
# SiHa = test: Growth inhibition of human SiHa cells after 48 hrs by SRB assay; type: functional
# In short: (§2)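 SRB assay with 48 h continuous exposure. Cells were grown in RPMI 1640 with 10% FBS and 2 mM L-glutamine and preincubated 24 h at 37 °C, 5% CO2. Compounds were tested at four concentrations (0.1, 1, 10, 100) in triplicate wells. Cells were fixed with cold TCA (10% final) for 60 min at 4 °C, stained 20 min with 0.4% SRB in 1% acetic acid, and the dye eluted with 10 mM Tris. A540 was read against a 690 nm reference. Percent growth is relative to control wells on each plate.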
# A2780 = test: Growth inhibition of human A2780 cells after 48 hrs by SRB assay; type: functional; settings: A2780, 48 h; in short: as §1
# [1] = Growth inhibition of human DWD cells after 48 hrs by SRB assay; type: functional; in short: as §1
# [2] = Growth inhibition of human Gurav cells after 48 hrs by SRB assay; type: functional; in short: as §1
# ZR-75-1 = test: Growth inhibition of human ZR-75-1 cells after 48 hrs by SRB assay; type: functional; settings: ZR-75-1, 48 h; in short: as §2
# PC-3 = test: Growth inhibition of human PC3 cells after 48 hrs by SRB assay; type: functional; settings: PC-3, 48 h; in short: as §1
# A549 = test: Growth inhibition of human A549 cells after 48 hrs by SRB assay; type: functional; settings: A549, 48 h; in short: as §1
# Nucleic Acid = test: Binding affinity to calf thymus DNA assessed as change in melting temperature at 20 uM at pH 7 incubated for 18 hrs at 37 degC by thermal denaturation assay; type: nucleic-acid assay; settings: Bos taurus
# In short: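 CT-DNA (100 µM in phosphate) with 20 µM ligand, 1:5 [PBD]/[DNA], in 10 mM sodium phosphate/1 mM Na2EDTA buffer pH 7.00. Ligand added from methanol solution; incubated at 37 °C for 0 or 18 h. A260 monitored while heating 1 °C/min over 40–90 °C. Tm taken from d(A260)/dT maxima; ΔTm = Tm(DNA+PBD) − Tm(DNA alone). Values are means of at least three determinations, corrected for methanol cosolvent.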
# A-375 [3] = test: Cell cycle arrest in human A375 cells assessed as decrease in G2/M phase at 4 uM after 24 hrs by propidium iodide staining based flow cytometry; type: functional; parameters: scale not given: the % may be the effect or the level left
# In short: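 A375 melanoma cells (DMEM, 10% FCS, 37 °C, 5% CO2) seeded at 5×10^5 per dish and grown 24 h, then exposed to 0–4 µM for 24 h. Harvested with trypsin-EDTA, fixed in ice-cold 70% ethanol, RNase A treated (1 mg/ml, 37 °C, 30 min), stained with propidium iodide and analysed by flow cytometry for phase distribution.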
# A-375 [4] = test: Increase in cytochrome C release in human A375 cells at 4 uM after 24 hrs by Western blot; type: functional, cell-based
# In short: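 Western blot of A375 cell lysates after 24 h exposure at 4 µM, with 30 µg protein/lane on 12% SDS-PAGE and transfer to PVDF. Probed overnight at 4 °C with anti-cytochrome c (1:500), then HRP secondary and chemiluminescence. β-actin was the loading control; untreated and DMSO-only cells served as controls.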
# A-375 [5] = test: Inhibition of NF-kappaB signaling in human A375 cells at 4 uM after 24 hrs by Western blot; type: cell-based
# In short: (§3)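 A375 cells (DMEM, 10% FCS, 37 °C, 5% CO2) were treated at 4 µM for 24 h. Lysates were loaded at 30 µg protein/lane on 12% SDS-PAGE and transferred to PVDF. Membranes were blocked 2 h in TBST, incubated with primary antibody overnight at 4 °C (p53 1:100, p27 1:500, NF-κB p65 1:500), then HRP secondary 1 h, with chemiluminescent detection. β-actin was the loading control; untreated and DMSO controls were run.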
# A-375 [6] = test: Induction of apoptosis in human A375 cells assessed as sub-G1 phase accumulation at 4 uM after 24 hrs by propidium iodide staining based flow cytometry; type: functional
# In short: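 A375 cells (5×10^5 per 60 mm dish) were grown 24 h, then treated 24 h at 0–4 µM. Cells were harvested with trypsin-EDTA, fixed in ice-cold 70% ethanol for 30 min at 4 °C, treated with RNase A (1 mg/ml) for 30 min at 37 °C, and stained with propidium iodide. Cell-cycle distribution, including the sub-G1 fraction, was measured by flow cytometry. DMSO-exposed cells were the control.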
# A-375 [7] = test: Cytotoxicity against human A375 cells assessed as cell viability after 24 hrs by MTT assay; type: functional
# In short: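 A375 cells seeded at 10,000/well, incubated overnight, then treated for 24 h. MTT added at 10% of culture volume for 2 h at 37 °C. Formazan dissolved in 20% SDS/50% DMF overnight at 37 °C; absorbance read at 570 nm against a medium blank. Viability expressed as percent of untreated cells.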
# A-375 [8] = test: Increase in p53 protein expression in human A375 cells at 4 uM after 24 hrs by Western blot; type: functional, cell-based; in short: as §3
# A-375 [9] = test: Increase in active caspase-3 protein level in human A375 cells at 4 uM after 24 hrs by Western blot; type: functional, cell-based
# In short: (§4)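 A375 cells were exposed 24 h at 4 µM. Lysates (30 µg/lane) were run on 12% SDS-PAGE and transferred to PVDF, then probed overnight at 4 °C with anti-cleaved caspase-3 (1:200, detects 21 kDa) or anti-PARP (1:2000, detects 113 and 85 kDa). HRP secondary and chemiluminescence were used. β-tubulin was the loading control; untreated and DMSO controls were included.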
# A-375 [10] = test: Increase in active PARP cleavage product (85kDa) level in human A375 cells at 4 uM after 24 hrs by Western blot; type: functional, cell-based; in short: as §4
# A-375 [11] = test: Decrease in Bcl-2 mRNA expression in human A375 cells at 4 uM after 24 hrs by RT-PCR
# A-375 [12] = test: Increase in p27 protein expression in human A375 cells at 4 uM after 24 hrs by Western blot; type: functional, cell-based; in short: as §3
GI50 (MCF7),GI50 (COLO 205),GI50 (KB),GI50 (A2780),GI50 (PC-3),GI50 (A549),ΔTm (Nucleic Acid),SMILES,GI50 (HOP-62),GI50 (SiHa),GI50 [1],GI50 [2],GI50 (ZR-75-1),further results
< 100 nM,140 nM,160 nM,140 nM,170 nM,140 nM,2.2 °C,COc1ccc(-n2c(C)nc3ccc(OCCCCCOc4cc5c(cc4OC)C(=O)N4CCC[C@H]4C=N5)cc3c2=O)cc1,180 nM,180 nM,130 nM,< 100 nM,150 nM,–
< 100 nM,130 nM,150 nM,110 nM,170 nM,130 nM,2.3 °C,COc1cc2c(cc1OCCCCCOc1ccc3nc(C)n(-c4ccc(F)c(Cl)c4)c(=O)c3c1)N=C[C@@H]1CCCN1C2=O,140 nM,170 nM,130 nM,< 100 nM,150 nM,Activity (A-375 [3]): 11.92%; Activity (A-375 [4]): Active; inhibition (A-375 [5]): Active; Activity (A-375 [6]): 24.1%; Activity (A-375 [7]): 58.72%; Activity (A-375 [8]): Active; Activity (A-375 [9]): Active; Activity (A-375 [10]): Active; Decrease in Bcl-2 mRNA expression (A-375 [11]): Active; Activity (A-375 [12]): Active
120 nM,170 nM,150 nM,150 nM,170 nM,170 nM,2 °C,COc1cc2c(cc1OCCCCOc1ccc3nc(C)n(-c4ccc(I)cc4C)c(=O)c3c1)N=C[C@@H]1CCCN1C2=O,170 nM,180 nM,150 nM,170 nM,160 nM,–
140 nM,170 nM,160 nM,150 nM,180 nM,180 nM,2.3 °C,COc1cc2c(cc1OCCCCOc1ccc3nc(C)n(-c4ccc(Cl)cc4Cl)c(=O)c3c1)N=C[C@@H]1CCCN1C2=O,180 nM,180 nM,150 nM,170 nM,170 nM,–
110 nM,160 nM,150 nM,140 nM,160 nM,160 nM,2.1 °C,COc1cc2c(cc1OCCCCCOc1ccc3nc(C)n(-c4ccc(I)cc4C)c(=O)c3c1)N=C[C@@H]1CCCN1C2=O,160 nM,170 nM,130 nM,160 nM,160 nM,–
2500 nM,2000 nM,2150 nM,150 nM,1830 nM,26200 nM,2 °C,COc1cc2c(cc1OCCCCCOc1ccc(-n3c(/C=C/c4ccccc4)nc4ccccc4c3=O)cc1)N=C[C@@H]1CCCN1C2=O,2310 nM,2080 nM,170 nM,1820 nM,150 nM,–
2030 nM,2120 nM,1780 nM,140 nM,160 nM,1880 nM,2 °C,COc1cc2c(cc1OCCCOc1ccc(-n3c(/C=C/c4ccccc4)nc4ccccc4c3=O)cc1)N=C[C@@H]1CCCN1C2=O,2150 nM,2000 nM,140 nM,1850 nM,160 nM,–
150 nM,150 nM,150 nM,140 nM,170 nM,130 nM,2.2 °C,COc1cc2c(cc1OCCCCCOc1ccc3nc(C)n(-c4ccc(F)cc4)c(=O)c3c1)N=C[C@@H]1CCCN1C2=O,180 nM,190 nM,150 nM,130 nM,160 nM,–
–,2230 nM,2070 nM,160 nM,1910 nM,2390 nM,2.3 °C,COc1cc2c(cc1OCCCCOc1ccc(-n3c(/C=C/c4ccccc4)nc4ccccc4c3=O)cc1)N=C[C@@H]1CCCN1C2=O,2330 nM,2190 nM,160 nM,1930 nM,160 nM,–

SMILES,GI50 (MCF7),GI50 (COLO 205),GI50 (KB),GI50 (A2780),GI50 (PC-3),GI50 (A549),ΔTm (Nucleic Acid),GI50 (HOP-62),GI50 (SiHa),GI50 [1],GI50 [2],GI50 (ZR-75-1),further results
COc1cccc2c1C(=O)c1c(O)c3c(c(O)c1C2=O)C[C@@](O)(C(=O)CO)C[C@@H]3O[C@H]1C[C@H](N)[C@H](O)[C@H](C)O1 [DOXORUBICIN],170 nM,140 nM,170 nM,160 nM,–,–,–,140 nM,170 nM,100 nM,170 nM,–,–
COc1cc2c(cc1O)N=C[C@@H]1CCCN1C2=O,170 nM,110 nM,170 nM,140 nM,200 nM,160 nM,0.7 °C,150 nM,170 nM,–,160 nM,–,–
COc1cc2c(cc1OCCCOc1ccc(-n3c(C)nc4ccccc4c3=O)cc1)N=C[C@@H]1CCCN1C2=O,1830 nM,140 nM,150 nM,100 nM,130 nM,1480 nM,2 °C,160 nM,160 nM,110 nM,130 nM,150 nM,–
COc1cc2c(cc1OCCCCOc1ccc(-n3c(C)nc4ccccc4c3=O)cc1)N=C[C@@H]1CCCN1C2=O,2300 nM,1810 nM,1980 nM,1650 nM,170 nM,1930 nM,2.1 °C,1950 nM,1900 nM,1600 nM,1950 nM,170 nM,–
